Here are results for 30 molecules from ChEMBL document CHEMBL3045525, “Synthesis and fungicidal activity of novel 2,5-disubstituted-1,3,4-oxadiazole derivatives” (2012).

The subject of assay [1] is Rhizoctonia solani. Briefly: Fungicidal activity against Rhizoctonia solani infected drug-pretreated cucumber two seeded leaves assessed as decrease in disease index at 500 ug/ml (acetone Rvb = 2.22 +/-0.79%). The format is functional. The essentials:
(§1)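 Greenhouse cucumber assay. Fungi kept on PDA at 4 °C and cultured at 24 ± 1 °C. Plants at the two-seed-leaf stage had leaves hand-sprayed at 500 μg/mL, then were inoculated and held at 24 ± 1 °C, >80% RH. Efficacy = (CK − PT)/CK × 100, from average disease indices.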

Assay [2] deals with Botrytis cinerea. Briefly: Fungicidal activity against Botryotinia fuckeliana infected in drug-pretreated cucumber two seeded leaves assessed as decrease in disease index at 500 ug/ml (acetone Rvb = 1.53 +/-0.21%). The format is functional. Put shortly: as §1
The test system of assay [3] is Corynespora cassiicola. Briefly: Fungicidal activity against Corynespora cassiicola infected in drug-pretreated cucumber two seeded leaves assessed as decrease in disease index at 500 ug/ml (acetone Rvb = 5.23 +/-0.88%). The format is functional. The essentials: as §1
For assay [4], the system named is Cladosporium cucumerinum. As to the kind of experiment: Fungicidal activity against Cladosporium cucumerinum infected drug-pretreated cucumber two seeded leaves assessed as decrease in disease index at 500 ug/ml (acetone Rvb = 3.18 +/-0.75%). The class given is functional. The essentials:
as §1

Assay [5] relates to Corynespora cassiicola. As to the kind of experiment: Fungicidal activity against Corynespora cassiicola infected in drug-pretreated cucumber two seeded leaves assessed as decrease in disease index at 75% WP formulation (acetone Rvb = 5.23 +/-0.88%). The format is functional. Put shortly: as §1
The subject of assay [6] is Rhizoctonia solani. As to the kind of experiment: Fungicidal activity against Rhizoctonia solani infected drug-pretreated cucumber two seeded leaves assessed as decrease in disease index at 3% AS formulation (acetone Rvb = 2.22 +/-0.79%). The format is functional. The essentials: as §1
For assay [7], the system named is Botrytis cinerea. Briefly: Fungicidal activity against Botryotinia fuckeliana infected in drug-pretreated cucumber two seeded leaves assessed as decrease in disease index at 40% SC formulation (acetone Rvb = 1.53 +/-0.21%). The class given is functional. Put shortly:
as §1

In assay [8] the test system is Cladosporium cucumerinum. Briefly: Fungicidal activity against Cladosporium cucumerinum infected drug-pretreated cucumber two seeded leaves assessed as decrease in disease index at 40% EC formulation (acetone Rvb = 3.18 +/-0.75%).

`CCC(=O)N1N=C(c2ccc(-c3ccc(F)cc3)o2)OC1c1ccccc1Cl` (stereo not drawn): the Efficacy is on record as 52.33% in the assay on Rhizoctonia solani [1], -24.9% in the assay on Botrytis cinerea [2], 46.75% in the assay with Corynespora cassiicola [3] and 31.48% in the assay on Cladosporium cucumerinum [4].
The corresponding values for `O=C(N/N=C/c1ccc(Br)cc1)c1ccc(-c2ccccc2Cl)o1` are 57.85%, 91.76%, 28.79% and 19.75%.
The corresponding values for `Clc1ccccc1-c1ccc(-c2nnc(-c3ccc(Br)cc3)o2)o1` are -1.16%, -2.61%, 90.59% and 17.9%.
The corresponding values for `O=C(N/N=C/c1ccccc1Cl)c1ccc(-c2ccc(F)cc2)o1` are 8%, 72%, 13.87% and -22%.
Turning to `O=C(N/N=C/c1ccccc1)c1ccc(-c2ccc(Cl)cc2)o1`, the Efficacy is listed as 10.2% in the assay with Rhizoctonia solani [1], 11% with Botrytis cinerea [2], 50.78% with Corynespora cassiicola [3] and -8.1% in the assay on Cladosporium cucumerinum [4].
With `N#Cc1c(Cl)c(Cl)c(Cl)c(C#N)c1Cl` [CHLOROTHALONIL], the Efficacy in the assay on Corynespora cassiicola [5] was 93.53%.
Regarding `COc1ccc(C(=O)NNC(=O)c2ccc(-c3ccc([N+](=O)[O-])cc3)o2)cc1`, the Efficacy came to 24.45% in the assay with Rhizoctonia solani [1], 29.9% in the assay on Botrytis cinerea [2], 36.36% with Corynespora cassiicola [3] and 57.89% in the assay on Cladosporium cucumerinum [4].
Consider `OCC1=C[C@H](N[C@H]2C[C@H](CO)[C@@H](O[C@@H]3O[C@H](CO)[C@@H](O)[C@H](O)[C@H]3O)[C@H](O)[C@H]2O)[C@H](O)[C@@H](O)[C@@H]1O` [VALIDAMYCIN], for which the Efficacy with Rhizoctonia solani [6] amounted to 93.68%.
For `CC(=O)N1N=C(c2ccc(-c3ccccc3Cl)o2)OC1c1ccc(Br)cc1` (stereo not drawn), the Efficacy in the assay on Rhizoctonia solani [1] is 14.3%; in the assay on Botrytis cinerea [2], 23.23%; in the assay on Corynespora cassiicola [3] it was 32.03%; with Cladosporium cucumerinum [4], 16.67%.
The corresponding values for `CCC(=O)N1N=C(c2ccc(-c3ccccc3Cl)o2)OC1c1ccc(Br)cc1` (stereo not drawn) are 63.87%, 13.91%, 41.18% and 23.98%.
On to `CC(=O)N1N=C(c2ccc(-c3ccccc3F)o2)OC1c1ccc(Cl)cc1` (stereo not drawn), for which the Efficacy in the assay with Rhizoctonia solani [1] came to 66.28%; in the assay on Botrytis cinerea [2], 18.89%; in the assay on Corynespora cassiicola [3], 28.85%; in the assay with Cladosporium cucumerinum [4], 31.11%.
The corresponding values for `CC(=O)N1N=C(c2ccc(-c3ccc(Cl)cc3)o2)OC1c1ccccc1` (stereo not drawn) are 69.09%, 70.71%, 35.29% and 45.61%.
`Cc1cc(C)nc(Nc2ccccc2)n1` [PYRIMETHANIL]: the Efficacy in the assay on Botrytis cinerea [7] was determined as 69.57%.
For `O=C(NNC(=O)c1ccc(-c2ccccc2Cl)o1)c1ccc(Br)cc1`, the Efficacy with Rhizoctonia solani [1] came to 49.42%; in the assay on Botrytis cinerea [2], 24.64%; in the assay on Corynespora cassiicola [3], 8.24%; in the assay on Cladosporium cucumerinum [4] it was 14.2%.
As to `COc1ccc(-c2nnc(-c3ccc(-c4ccc([N+](=O)[O-])cc4)o3)o2)cc1`, the Efficacy was -3.97% in the assay on Rhizoctonia solani [1], 47.83% in the assay on Botrytis cinerea [2], 10.59% in the assay on Corynespora cassiicola [3] and 12.35% with Cladosporium cucumerinum [4].
The corresponding values for `Cc1ccc(-c2nnc(-c3ccc(-c4ccc(Cl)cc4)o3)o2)cc1` are 24.13%, 42.38%, 28.24% and 5.85%.
As for `O=C(NNC(=O)c1ccc(-c2ccccc2[N+](=O)[O-])o1)c1ccc(Cl)cc1`, the Efficacy with Rhizoctonia solani [1] came out at 95.56%; with Botrytis cinerea [2] it was 79.58%; in the assay on Corynespora cassiicola [3] it was 66.09%; with Cladosporium cucumerinum [4] it was 14.44%.
The corresponding values for `O=C(NNC(=O)c1ccccc1Cl)c1ccc(-c2ccc(F)cc2)o1` are 69.35%, 89.57%, 34.26% and 30.32%.
The corresponding values for `O=[N+]([O-])c1ccccc1-c1ccc(-c2nnc(-c3ccc(Cl)cc3)o2)o1` are 94.38%, -30.02%, 15.17% and 17.2%.
The corresponding values for `CCOc1ccc(-c2nnc(-c3ccc(-c4ccc([N+](=O)[O-])cc4)o3)o2)cc1` are 63.47%, 77.78%, 25.49% and 16.48%.
For `COc1ccc(C(=O)NNC(=O)c2ccc(-c3ccccc3[N+](=O)[O-])o2)cc1`, the Efficacy in the assay with Rhizoctonia solani [1] turned out to be 56.45%; with Botrytis cinerea [2] it was 35.5%; with Corynespora cassiicola [3], 28.35%; in the assay on Cladosporium cucumerinum [4], 2.61%.
With `C[Si](Cn1cncn1)(c1ccc(F)cc1)c1ccc(F)cc1` [FLUSILAZOLE], the Efficacy in the assay with Cladosporium cucumerinum [8] stood at 95.56%.
For `CCOc1ccc(C(=O)NNC(=O)c2ccc(-c3ccccc3[N+](=O)[O-])o2)cc1`, the Efficacy is recorded as 78.93% with Rhizoctonia solani [1], -43.27% with Botrytis cinerea [2], 18.82% with Corynespora cassiicola [3] and 10% in the assay with Cladosporium cucumerinum [4].
The corresponding values for `COc1ccc(-c2nnc(-c3ccc(-c4ccccc4[N+](=O)[O-])o3)o2)cc1` are 48.48%, 92.68%, 48.61% and 15%.
The corresponding values for `O=C(N/N=C/c1ccc(Cl)cc1)c1ccc(-c2ccccc2F)o1` are -5.2%, 27%, -3.05% and 37.3%.
On to `CCOc1ccc(C(=O)NNC(=O)c2ccc(-c3ccc([N+](=O)[O-])cc3)o2)cc1`, for which the Efficacy is recorded as 71.9% in the assay with Rhizoctonia solani [1], 79.13% with Botrytis cinerea [2], 38.24% with Corynespora cassiicola [3] and 28.35% in the assay with Cladosporium cucumerinum [4].
The corresponding values for `Fc1ccc(-c2ccc(-c3nnc(-c4ccccc4Cl)o3)o2)cc1` are 25.54%, 76.52%, 27.94% and 7.78%.
The corresponding values for `CC(=O)N1N=C(c2ccc(-c3ccc(F)cc3)o2)OC1c1ccccc1Cl` (stereo not drawn) are 31.03%, 76.28%, 28.72% and 40%.
The corresponding values for `Cc1ccc(C(=O)NNC(=O)c2ccc(-c3ccc(Cl)cc3)o2)cc1` are 19.8%, 4.35%, 50.87% and 29.8%.
For the molecule `CCOc1ccc(-c2nnc(-c3ccc(-c4ccccc4[N+](=O)[O-])o3)o2)cc1`, the Efficacy in the assay on Rhizoctonia solani [1] came to 65.58%; in the assay with Botrytis cinerea [2], 33.75%; with Corynespora cassiicola [3] it was 74.71%; in the assay with Cladosporium cucumerinum [4], 8.89%.
